Test results: ChEMBL document CHEMBL4043109, “Dual inhibitors of the human blood-brain barrier drug efflux transporters P-glycoprotein and ABCG2 based on the antiviral azidothymidine” (Bioorg Med Chem, 2017)
Blank lines part the entries; values can stand above or below the molecule they belong to. Active and inactive are the calls of the source. The rule behind the calls is not given here.

Legend:
[1] = biological target: T1, Broad substrate specificity ATP-binding cassette transporter ABCG2 (Homo sapiens, UniProt Q9UNQ0); experiment: Inhibition of ABCG2 in human MCF7/FLV1000 cells assessed as increase in mitoxantrone accumulation at 200 uM incubated for 30 mins by flow cytometry; conditions: 0.5 h
T1 sequence (Q9UNQ0 whole entry): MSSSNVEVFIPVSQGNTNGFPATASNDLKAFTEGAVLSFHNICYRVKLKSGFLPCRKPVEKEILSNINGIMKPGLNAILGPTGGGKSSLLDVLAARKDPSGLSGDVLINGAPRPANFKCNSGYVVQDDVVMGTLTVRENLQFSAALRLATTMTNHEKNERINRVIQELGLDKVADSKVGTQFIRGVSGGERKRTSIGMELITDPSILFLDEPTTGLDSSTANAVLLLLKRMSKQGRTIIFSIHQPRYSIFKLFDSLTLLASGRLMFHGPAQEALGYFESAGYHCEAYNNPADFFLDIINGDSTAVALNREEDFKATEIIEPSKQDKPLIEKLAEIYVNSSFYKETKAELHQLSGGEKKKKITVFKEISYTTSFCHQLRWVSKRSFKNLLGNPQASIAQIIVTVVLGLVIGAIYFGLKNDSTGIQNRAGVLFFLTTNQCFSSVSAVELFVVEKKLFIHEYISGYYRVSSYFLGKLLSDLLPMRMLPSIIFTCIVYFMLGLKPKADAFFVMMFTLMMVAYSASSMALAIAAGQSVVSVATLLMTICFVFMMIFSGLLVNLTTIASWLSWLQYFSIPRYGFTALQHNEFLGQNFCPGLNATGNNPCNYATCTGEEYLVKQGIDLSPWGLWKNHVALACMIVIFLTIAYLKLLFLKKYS

[2] = Inhibition of P-gp in human MCF7/DX1 cells assessed as increase in calcein-AM accumulation incubated for 10 mins by flow cytometry; format: cell-based; conditions: MCF7/DX1, 10 min
Procedure, shortened: (§1)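 MCF-7/DX1 cells (125,000, in suspension) were incubated at 37 °C for 10 min in BME containing 0.5 μM calcein-AM (final) plus increasing compound concentrations, with DMSO held at 5%. GF120918 1 μM served as positive control. IC50 was taken from mean fluorescence; triplicate.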

[3] = Cytotoxicity in human MCF-7 FLV1000 cells assessed as cell viability at 40 uM incubated for 24 hrs by MTT assay; format: cell-based; conditions: read-out: Activity
Procedure, shortened: (§2)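 MTT viability assay on MCF-7/FLV1000 (ABCG2-overexpressing, grown with 1000 nM flavopiridol) and MCF-7/DX1 (P-gp-overexpressing, grown with 1 μM doxorubicin) cells. Cells were exposed for 24 h to increasing dimer concentrations. Viability is the absorbance of treated cells relative to untreated cells.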

[4] = biological target: T1, Broad substrate specificity ATP-binding cassette transporter ABCG2; experiment: Inhibition of ABCG2 in human MCF7/FLV1000 cells assessed as increase in mitoxantrone accumulation incubated for 30 mins by flow cytometry
[5] = Cytotoxicity in human MCF7/DX1 cells assessed as cell viability at 2 uM incubated for 24 hrs by MTT assay; format: cell-based; conditions: read-out: Activity
Procedure, shortened: as §2

[6] = Cytotoxicity in human MCF-7 FLV1000 cells assessed as cell viability at […] uM incubated for 24 hrs by MTT assay; format: cell-based; conditions: read-out: Activity
[7] = biological target: T1, Broad substrate specificity ATP-binding cassette transporter ABCG2; experiment: Inhibition of human ABCG2 expressed in Sf9 cell membranes assessed as reduction in [125I]-IAAP binding incubated for 20 mins under UV light irradiation and measured after 30 mins by densitometry based photo-affinity labeling assay
Procedure, shortened: (§3)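 Crude Sf9 membranes, from baculovirus infection expressing P-gp (25 µg) or ABCG2 (40 µg), were preincubated 10 min at room temperature in the dark. Buffer was 50 mM Tris pH 7.5 with 1% aprotinin, 1 mM DTT and 2 mM AEBSF. Additions were compound (in DMSO) and [125I]-IAAP, ~2200 Ci/mmol. Controls were 2.5% DMSO and GF120918 (10 µM for P-gp, 20 µM for ABCG2). Samples were UV-irradiated at 365 nm for 20 min on ice, then held 30 min in Laemmli buffer. Bands were resolved on 7.5% SDS-PAGE, autoradiographed and quantified as % of DMSO control to give IC50.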

[8] = Cytotoxicity in human MCF7/DX1 cells assessed as cell viability at 2.3 uM incubated for 24 hrs by MTT assay; format: cell-based; conditions: read-out: Activity
Procedure, shortened: as §2

[9] = biological target: ATP-dependent translocase ABCB1 (Homo sapiens, UniProt P08183); experiment: Inhibition of human MDR1 expressed in Sf9 cell membranes assessed as reduction in [125I]-IAAP binding incubated for 20 mins under UV light irradiation and measured after 30 mins by densitometry based photo-affinity labeling assay
Sequence of ATP-dependent translocase ABCB1 (P08183 whole entry): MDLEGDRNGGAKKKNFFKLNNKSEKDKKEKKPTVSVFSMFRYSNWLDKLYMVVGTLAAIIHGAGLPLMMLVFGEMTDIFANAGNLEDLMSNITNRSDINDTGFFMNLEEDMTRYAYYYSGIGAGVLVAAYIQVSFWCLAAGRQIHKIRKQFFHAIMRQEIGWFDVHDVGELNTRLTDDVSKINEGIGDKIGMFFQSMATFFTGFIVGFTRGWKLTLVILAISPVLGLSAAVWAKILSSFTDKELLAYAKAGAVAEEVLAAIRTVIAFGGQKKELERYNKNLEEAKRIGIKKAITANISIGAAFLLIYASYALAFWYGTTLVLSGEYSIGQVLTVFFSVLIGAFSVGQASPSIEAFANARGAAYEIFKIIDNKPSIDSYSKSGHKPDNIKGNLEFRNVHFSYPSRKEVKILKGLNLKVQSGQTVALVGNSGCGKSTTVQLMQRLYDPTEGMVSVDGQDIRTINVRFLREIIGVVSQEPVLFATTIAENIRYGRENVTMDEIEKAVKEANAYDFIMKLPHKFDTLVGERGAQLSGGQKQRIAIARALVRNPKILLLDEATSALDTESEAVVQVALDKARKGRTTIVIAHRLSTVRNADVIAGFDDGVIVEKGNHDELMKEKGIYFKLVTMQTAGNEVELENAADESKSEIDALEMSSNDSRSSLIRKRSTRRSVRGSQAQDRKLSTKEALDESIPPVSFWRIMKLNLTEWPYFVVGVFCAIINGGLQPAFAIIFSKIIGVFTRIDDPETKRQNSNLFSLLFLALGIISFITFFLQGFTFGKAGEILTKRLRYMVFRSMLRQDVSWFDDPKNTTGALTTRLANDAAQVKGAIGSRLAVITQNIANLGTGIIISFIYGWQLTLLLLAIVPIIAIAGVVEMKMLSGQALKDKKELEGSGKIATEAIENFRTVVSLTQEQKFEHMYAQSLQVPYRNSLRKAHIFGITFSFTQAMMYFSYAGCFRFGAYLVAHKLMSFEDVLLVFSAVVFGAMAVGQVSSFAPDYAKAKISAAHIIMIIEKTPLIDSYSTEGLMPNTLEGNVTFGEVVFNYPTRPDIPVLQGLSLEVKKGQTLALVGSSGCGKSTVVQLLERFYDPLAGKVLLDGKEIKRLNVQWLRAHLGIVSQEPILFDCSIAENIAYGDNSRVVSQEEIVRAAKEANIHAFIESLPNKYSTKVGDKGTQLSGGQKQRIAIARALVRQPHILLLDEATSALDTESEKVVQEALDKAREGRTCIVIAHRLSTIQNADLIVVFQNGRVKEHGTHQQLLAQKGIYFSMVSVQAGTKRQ
Procedure, shortened: as §3

Homo sapiens [10] = species: Homo sapiens; experiment: Inhibition of P-gp in human MCF7/DX1 cells assessed as increase in calcein-AM accumulation at 400 uM incubated for 10 mins by flow cytometry; format: cell-based
Procedure, shortened: as §1

Homo sapiens [11] = species: Homo sapiens; experiment: Inhibition of P-gp in human MCF7/DX1 cells assessed as increase in calcein-AM accumulation at 500 uM incubated for 10 mins by flow cytometry; format: cell-based
Procedure, shortened: as §1

[12] = biological target: T1, Broad substrate specificity ATP-binding cassette transporter ABCG2; experiment: Inhibition of ABCG2 in human MCF7/FLV1000 cells assessed as increase in mitoxantrone accumulation at 400 uM incubated for 30 mins by flow cytometry; conditions: 0.5 h

IC50 [7]: 4.3 µM | inhibition (INH) ([7]; human, 20 min): Dose-dependent effect | IC50 [2]: 2300 nM | IC50 [9]: 9.3 µM | inhibition (INH) ([9]; human, 20 min): Dose-dependent effect
SMILES: Cc1cn([C@H]2C[C@H](N=[N+]=[N-])[C@@H](COC(=O)CCCCCCCCCCC(=O)OC[C@H]3O[C@@H](n4cc(C)c(=O)[nH]c4=O)C[C@@H]3N=[N+]=[N-])O2)c(=O)[nH]c1=O
IC50 [4]: 11.5 µM | viability at 24 h, 2.3 µM [8]: > 95% | viability at 24 h, 11.5 µM [6]: > 95%

IC50 [2]: 11300 nM
SMILES: Cc1cn([C@H]2C[C@H](N=[N+]=[N-])[C@@H](COC(=O)CCCCCCCCC(=O)OC[C@H]3O[C@@H](n4cc(C)c(=O)[nH]c4=O)C[C@@H]3N=[N+]=[N-])O2)c(=O)[nH]c1=O
IC50 [4]: 28.2 µM

The next lines start with the molecule.

SMILES: Cc1cn([C@H]2C[C@H](N=[N+]=[N-])[C@@H](COC(=O)CCCCCC(=O)OC[C@H]3O[C@@H](n4cc(C)c(=O)[nH]c4=O)C[C@@H]3N=[N+]=[N-])O2)c(=O)[nH]c1=O
inhibition (INH) [1]: Not Active | IC50 [2]: > 200000 nM

SMILES: Cc1cn([C@H]2C[C@H](N=[N+]=[N-])[C@@H](COC(=O)CCCCCCCCCCCCC(=O)OC[C@H]3O[C@@H](n4cc(C)c(=O)[nH]c4=O)C[C@@H]3N=[N+]=[N-])O2)c(=O)[nH]c1=O
IC50 [2]: 2000 nM | viability at 24 h, 40 µM [3]: 60% | IC50 [4]: 13.3 µM | viability at 24 h, 2 µM [5]: > 95% | viability at 24 h, 13.3 µM [6]: > 95%

SMILES: Cc1cn([C@H]2C[C@H](N=[N+]=[N-])[C@@H](COC(=O)CCC(=O)OC[C@H]3O[C@@H](n4cc(C)c(=O)[nH]c4=O)C[C@@H]3N=[N+]=[N-])O2)c(=O)[nH]c1=O
inhibition (INH) [1]: Not Active | inhibition (Homo sapiens [10]): inactive

SMILES: Cc1cn([C@H]2C[C@H](N=[N+]=[N-])[C@@H](CO)O2)c(=O)[nH]c1=O [ZIDOVUDINE]
inhibition (Homo sapiens [11]): inactive | inhibition (INH) [12]: Not Active
